In ChEMBL document CHEMBL1141198, “Design and synthesis of tri-ring P3 benzamide-containing aminonitriles as potent, selective, orally effective inhibitors of cathepsin K” (J Med Chem, 2005):
pIC50, pKi: −log10 of the molar value.

How the values were obtained:
Osteoclast = experiment: In vitro bone resorption in isolated rabbit osteoclasts; assay type: functional, cell-based; details: Oryctolagus cuniculus
In short: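 Bovine bone degraded by isolated rabbit osteoclasts; collagen degradation read by ELISA. 8-point dose–response curves; IC50 derived.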

Cathepsin B = Cathepsin B (Homo sapiens, UniProt P07858); experiment: Inhibitory constant against human cathepsin B using Boc-Leu-Lys-Arg-AMC substrate
Rattus norvegicus [1] = experiment: Terminal half-life in rat administered with 0.5 mg/kg, iv; assay type: functional, organism-based; design: dose 0.5 mg/kg
In short: (§1)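 Rats, three per study, cassette iv dosing of up to four compounds. Formulation DMSO (<20%), PEG 400 (<20%) and water at 0.5 mg/mL per compound, given at 1 mL/kg for 0.5 mg/kg per compound.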

Rattus norvegicus [2] = experiment: Mean residence time in rat administered with 0.5 mg/kg, iv; assay type: functional, organism-based; design: dose 0.5 mg/kg; in short: as §1
Cathepsin S = Cathepsin S (Homo sapiens, UniProt P25774); experiment: Inhibitory constant against human cathepsin S using Z-Val-Val-Arg-AMC substrate
Cathepsin S, sequence (P25774 whole entry): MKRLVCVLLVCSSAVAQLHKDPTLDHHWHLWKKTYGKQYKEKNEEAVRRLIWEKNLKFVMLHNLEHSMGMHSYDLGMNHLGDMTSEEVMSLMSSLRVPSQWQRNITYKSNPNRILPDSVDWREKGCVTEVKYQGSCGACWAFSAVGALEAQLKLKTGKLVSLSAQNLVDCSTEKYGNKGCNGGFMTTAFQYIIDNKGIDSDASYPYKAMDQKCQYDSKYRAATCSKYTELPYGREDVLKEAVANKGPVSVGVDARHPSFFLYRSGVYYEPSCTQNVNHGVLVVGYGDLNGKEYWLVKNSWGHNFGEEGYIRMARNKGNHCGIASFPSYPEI
In short: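 Recombinant human cathepsin S at 500 pM in 50 mM MES pH 6.5, 2.5 mM β-mercaptoethanol, 2.5 mM EDTA, 100 mM NaCl, 0.001% BSA, 10% DMSO. 30 min enzyme–inhibitor preincubation at 21–24 °C, 8 inhibitor concentrations. Started with 60 μM Z-Val-Val-Arg-AMC; initial rates by AMC fluorescence (ex 355/em 460). Ki(app) by Morrison tight-binding fit.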

[3] = Plasma clearance in rat administered with 0.5 mg/kg, iv; assay type: ADME, organism-based; design: dose 0.5 mg/kg, route intravenous; in short: as §1
[4] = biological target: Cathepsin K (Homo sapiens) (UniProt P43235); experiment: Inhibitory constant against human cathepsin K using Z-Phe-Arg-AMC substrate
[5] = Volume of distribution in rat administered with 0.5 mg/kg, iv; assay type: ADME, organism-based; design: dose 0.5 mg/kg, route intravenous; details: in vivo, read-out: Vss; in short: as §1
Procathepsin L = Procathepsin L (Homo sapiens, UniProt P07711); experiment: Inhibitory constant against human cathepsin L using Z-Phe-Arg-AMC substrate
Procathepsin L, sequence (P07711 whole entry): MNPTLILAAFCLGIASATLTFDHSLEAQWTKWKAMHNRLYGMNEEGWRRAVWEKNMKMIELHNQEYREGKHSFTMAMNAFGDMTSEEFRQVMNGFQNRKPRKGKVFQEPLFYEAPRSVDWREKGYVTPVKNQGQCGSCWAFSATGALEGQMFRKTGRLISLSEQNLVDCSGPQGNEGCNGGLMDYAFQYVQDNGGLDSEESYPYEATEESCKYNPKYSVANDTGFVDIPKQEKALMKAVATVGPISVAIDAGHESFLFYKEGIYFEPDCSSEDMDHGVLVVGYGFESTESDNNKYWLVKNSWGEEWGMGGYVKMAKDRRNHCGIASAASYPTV
In short: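 Recombinant human cathepsin L at 500 pM in 50 mM MES pH 5.5, 2.5 mM DTT, 2.5 mM EDTA, 10% DMSO. Enzyme preincubated with inhibitor (8 concentrations) 30 min at 21–24 °C. Reaction started with 10 μM Z-Phe-Arg-AMC; AMC fluorescence (ex 355/em 460 nm) over first ~5 min. Ki(app) fitted with Morrison tight-binding model.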

[6] = Maximum concentration in rat administered with 0.5 mg/kg, iv; assay type: ADME, organism-based; design: dose 0.5 mg/kg, route intravenous; details: in vivo
Rattus norvegicus [7] = species on record: Rattus norvegicus; experiment: Terminal half-life in rat; assay type: functional, organism-based
[8] = Maximum concentration in rat administered with 10 mg/kg, po; assay type: ADME, organism-based; design: dose 10 mg/kg, route oral; details: in vivo
In short: (§2)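 Single-compound rat PK: 0.5 mg/kg iv and 10 mg/kg oral. Bioavailability from oral versus iv exposure.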

Rattus norvegicus [9] = experiment: Oral bioavailability in rat; assay type: functional, organism-based; in short: as §2
Rhesus monkey = experiment: Reduction of collagen breakdown products in ovariectomized rhesus monkey dosed at 15, 3 and 0.6 mg/kg, po; assay type: functional, Macaca mulatta; design: scale not given: the % may be the effect or the level left
In short: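 OVX rhesus monkeys (mean age 15 y, 3 y post-surgery): vehicle 1% carboxymethylcellulose po qd 2 days, then compound po qd 8–11 days at 15, 3 or 0.6 mg/kg, then 3 days vehicle. Controls on vehicle for 13 days. 24-h urine collected pre-dose, during dosing and 10–17 days after; urinary NTx normalized to creatinine (nM/mM).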

Cathepsin K = biological target: T1, Cathepsin K (Oryctolagus cuniculus, UniProt P43236); experiment: Inhibitory constant against rabbit cathepsin K using Z-Phe-Arg-AMC substrate; details: read-out: Ki app
T1 sequence (P43236 whole entry): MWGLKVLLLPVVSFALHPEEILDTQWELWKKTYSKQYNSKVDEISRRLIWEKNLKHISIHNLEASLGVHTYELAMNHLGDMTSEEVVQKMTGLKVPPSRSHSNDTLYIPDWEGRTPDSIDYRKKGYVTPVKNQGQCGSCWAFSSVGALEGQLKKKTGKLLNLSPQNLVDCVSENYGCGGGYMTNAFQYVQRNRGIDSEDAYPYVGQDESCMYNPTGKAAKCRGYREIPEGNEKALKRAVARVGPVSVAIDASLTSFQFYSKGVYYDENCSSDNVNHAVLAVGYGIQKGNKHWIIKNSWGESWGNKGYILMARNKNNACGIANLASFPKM

[10] = Maximum concentration in rat administered with 20 mg/kg, po; assay type: ADME, organism-based; design: dose 20 mg/kg, route oral; details: in vivo
Rattus norvegicus [11] = experiment: Terminal half-life in rat administered with 10 mg/kg, po; assay type: functional, organism-based; design: dose 10 mg/kg; in short: as §2
Rattus norvegicus [12] = experiment: Time of peak concentration post-dose in rat administered with 10 mg/kg, po; assay type: functional, organism-based; design: dose 10 mg/kg; in short: as §2

Row | Compound | pIC50 (Osteoclast) | pKi (Cathepsin B; read-out: Ki app) | T1/2 (Rattus norvegicus [1]) | MRT (Rattus norvegicus [2]) | pKi (Cathepsin S; read-out: Ki app) | clearance [3] | pKi ([4]; read-out: Ki app) | Vd [5] | pKi (Procathepsin L; read-out: Ki app) | Cmax [6] | bioavailability (Rattus norvegicus [9]) | also measured
1 | CC(C)(C)N1CCN(c2ccc(-c3ccc(C(=O)NC4(C(=O)NCC#N)CCCCC4)cc3)cc2)CC1 | 7.89 | 6.29 | 2.4 h | 2.87 h | 5.10 | 67 mL/min/kg | > 9.60 | 11.2 L/kg | 4.96 | – | – | –
2 | N#CCNC(=O)C1(NC(=O)c2ccc(-c3ccc(S(=O)(=O)N4CCN(CC(F)(F)F)CC4)cc3)cc2)CCCCC1 | 6.49 | 4.25 | 0.767 h | 0.65 h | 5.26 | 40 mL/min/kg | 8.21 | 1.55 L/kg | 6.27 | 1200 nM | – | –
3 | CC(C)(C)NC1CCN(c2ccc(-c3ccc(C(=O)NC4(C(=O)NCC#N)CCCCC4)cc3)cc2)CC1 | 7.40 | – | 1.93 h | 2.17 h | – | 84 mL/min/kg | – | 10.7 L/kg | – | 360 nM | – | pKi (Cathepsin B; read-out: Ki): 4.12; pKi (Cathepsin S; read-out: Ki): 5.41; pKi ([4]; read-out: Ki): > 9.60; pKi (Procathepsin L; read-out: Ki): 5.80
4 | COCCN1CCC(Oc2ccc(-c3ccc(C(=O)NC4(C(=O)NCC#N)CCCCC4)cc3)cc2)CC1 | 7.68 | 6.27 | 2.02 h | 1.95 h | 5.21 | 43 mL/min/kg | > 9.60 | 3.27 L/kg | 5.92 | 370 nM | – | –
5 | N#CCNC(=O)C1(NC(=O)c2ccc(-c3ccc(S(=O)(=O)N4CCNCC4)cc3)cc2)CCCCC1 | 7.70 | 6.42 | 1.3 h | 0.667 h | 5.04 | 82 mL/min/kg | > 9.60 | 3.29 L/kg | 6.37 | 1000 nM | – | –
6 | CN1CCCC(Oc2ccc(-c3ccc(C(=O)NC4(C(=O)NCC#N)CCCCC4)cc3)cc2)C1 (centres undefined) | 8.00 | 6.06 | 1.5 h | 1.35 h | 4.89 | 104 mL/min/kg | 9.17 | 8.46 L/kg | 5.64 | 250 nM | – | –
7 | N#CCNC(=O)C1(NC(=O)c2ccc(-c3csc(N4CCC(N5CCCCC5)CC4)n3)cc2)CCCCC1 | 8.52 | 6.16 | – | – | 4.38 | – | 9.35 | – | 5.06 | – | 35% | T1/2 (Rattus norvegicus [7]): 3.35 h; Cmax [8]: 360 nM
8 | CN1CCN(c2nc(-c3ccc(C(=O)NC4(C(=O)NCC#N)CCCCC4)cc3)cs2)CC1 | 8.30 | 6.00 | – | – | 4.33 | – | 9.70 | – | 5.22 | – | 68% | T1/2 (Rattus norvegicus [7]): 3.4 h; Activity (Rhesus monkey): 76%; pKi (Cathepsin K): 9.30; Cmax [10]: 1400 nM
9 | CN1CCC(Oc2ccc(-c3ccc(C(=O)NC4(C(=O)NCC#N)CCCCC4)cc3)cc2)CC1 | 7.70 | 6.28 | 1.9 h | 1.9 h | 4.92 | 97 mL/min/kg | > 9.60 | 11.1 L/kg | 5.25 | 320 nM | – | –
10 | N#CCNC(=O)C1(NC(=O)c2ccc(-c3ccc(N4CCNCC4)cc3)cc2)CCCCC1 | 7.11 | 6.38 | 1.4 h | 1.73 h | 5.31 | 71 mL/min/kg | > 9.60 | 7.23 L/kg | 5.10 | 500 nM | 21% | T1/2 (Rattus norvegicus [11]): 1.88 h; Tmax (Rattus norvegicus [12]): 2 h
11 | N#CCNC(=O)C1(NC(=O)c2ccc(-c3csc(N4CCN(C5CCOCC5)CC4)n3)cc2)CCCCC1 | 8.10 | 6.08 | 1.07 h | 0.983 h | 4.77 | – | 9.33 | – | < 3.82 | 490 nM | – | –
12 | CC(C)(C)N1CCN(c2nc(-c3ccc(C(=O)NC4(C(=O)NCC#N)CCCCC4)cc3)cs2)CC1 | 9.00 | 6.04 | – | – | 4.72 | – | 9.54 | – | 5.06 | – | 44% | T1/2 (Rattus norvegicus [7]): 1.67 h; Cmax [8]: 800 nM
13 | N#CCNC(=O)C1(NC(=O)c2ccc(-c3csc(N4CCC(N5CCOCC5)CC4)n3)cc2)CCCCC1 | 8.52 | 6.17 | – | – | 5.19 | – | > 9.60 | – | 4.80 | – | 48% | T1/2 (Rattus norvegicus [7]): 5.33 h; Cmax [8]: 1700 nM
14 | N#CCNC(=O)C1(NC(=O)c2ccc(-c3ccc(C4(F)CCNCC4)cc3)cc2)CCCCC1 | 7.46 | 6.55 | 0.783 h | 0.8 h | 5.10 | 37 mL/min/kg | > 9.60 | 1.76 L/kg | 6.05 | 660 nM | – | –
15 | N#CCNC(=O)C1(NC(=O)c2ccc(-c3ccc(OC4CCN(CCO)CC4)cc3)cc2)CCCCC1 | 7.23 | 6.19 | 2.05 h | 1.83 h | 4.80 | 231 mL/min/kg | > 9.60 | 25.3 L/kg | 5.04 | 220 nM | – | –
